According to ChEMBL document CHEMBL4364291, “Benzylideneacetone Derivatives Inhibit Osteoclastogenesis and Activate Osteoblastogenesis Independently Based on Specific Structure-Activity Relationship” (J Med Chem, 2019):
Activity calls are given as the source filed them. The rule behind the calls is not given here.

Legend:
MC3T3-E1 [1] = experiment: Induction of osteoblast differentiation in mouse MC3T3-E1 cells co-cultured with C57BL/6 mouse bone marrow macrophages assessed as activation of ALP production at 10 uM measured on day 14 relative to control; assay type: functional
Procedure, shortened: (§1)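 MC3T3-E1 cells were cocultured with C57BL/6 BMM in differentiation factors for both cell types, with 10 μM compound, and grown for 21 d. ALP production was measured at 7, 14 and 21 d after coculture induction, relative to untreated cells.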

BMDM [2] = experiment: Inhibition of M-CSF/RANKL-induced osteoclast differentiation in C57BL/6 mouse bone marrow macrophages co-cultured with mouse MC3T3-E1 cells assessed as reduction in multinucleated TRAP+ cells at 10 uM measured on day 6 by TRAP staining-based inverted microscopic analysis; assay type: functional, cell-based
Procedure, shortened: (§2)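 C57BL/6 BMM were cocultured with MC3T3-E1 preosteoblasts in osteoclast and osteoblast differentiation factors. The negative control had M-CSF only. Compound was added at a final 10 μM. TRAP staining and inverted-microscope inspection were done on day 6.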

MC3T3-E1 [3] = experiment: Induction of osteoblast differentiation in ascorbic acid/beta-glycerophosphate-induced mouse MC3T3-E1 cells co-cultured with C57BL/6 mouse bone marrow macrophages at 10 uM measured on day 6 by TRAP staining-based inverted microscopic analysis; assay type: functional, cell-based
BMDM [4] = experiment: Inhibition of M-CSF/RANKL-induced osteoclast differentiation in C57BL/6 mouse bone marrow macrophages co-cultured with mouse MC3T3-E1 cells assessed as reduction in multinucleated TRAP+ cells measured on day 6 by TRAP staining-based inverted microscopic analysis; assay type: functional, cell-based; procedure, shortened: as §2
MC3T3-E1 [5] = experiment: Induction of osteoblast differentiation in mouse MC3T3-E1 cells co-cultured with C57BL/6 mouse bone marrow macrophages assessed as activation of ALP production at 10 uM measured on day 7 relative to control; assay type: functional; procedure, shortened: as §1
MC3T3-E1 [6] = experiment: Induction of osteoblast differentiation in mouse MC3T3-E1 cells assessed as increase in osteocalcin expression at 50 uM after 7 days by Western blot analysis relative to control; assay type: functional
Procedure, shortened: (§3)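 MC3T3-E1 cells were differentiated with osteoblast differentiation factors, with or without 50 μM compound, for 21 d. The negative control lacked differentiation factors. Osteocalcin in culture medium was measured by Western blot at 7, 14 and 21 d. Values are mean ± SD of three independent experiments.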

MC3T3-E1 [7] = experiment: Induction of osteoblast differentiation in mouse MC3T3-E1 cells assessed as increase in osteocalcin expression at 50 uM after 21 days by Western blot analysis relative to control; assay type: functional; procedure, shortened: as §3
MC3T3-E1 [8] = experiment: Induction of osteoblast differentiation in ascorbic acid/beta-glycerophosphate-induced mouse MC3T3-E1 cells co-cultured with C57BL/6 mouse bone marrow macrophages assessed as increase in osteocalcin expression at 10 uM measured on day 7 by Western blot analysis; assay type: functional, cell-based
Procedure, shortened: (§4)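 MC3T3-E1 and C57BL/6 BMM cocultures were given osteoblast plus osteoclast differentiation factors, with or without 10 μM compound, for 21 d. The negative control had M-CSF only. Osteocalcin in culture medium was quantified by Western blot at 7, 14 and 21 d.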

MC3T3-E1 [9] = experiment: Induction of osteoblast differentiation in ascorbic acid/beta-glycerophosphate-induced mouse MC3T3-E1 cells co-cultured with C57BL/6 mouse bone marrow macrophages assessed as increase in osteocalcin expression at 10 uM measured on day 21 by Western blot analysis; assay type: functional, cell-based; procedure, shortened: as §4
BMDM [10] = experiment: Inhibition of RANKL-induced osteoclastogenesis in C57BL/6 mouse bone marrow macrophages assessed as effect on NFATc1 expression at 10 uM measured over 5 days by Western blot analysis; assay type: functional, cell-based
Procedure, shortened: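 C57BL/6 BMM were grown with M-CSF plus RANKL over the course of osteoclastogenesis, treated at 0.5 or 10 μM. NF-κB and NFATc1 were followed by Western blot. The negative control was M-CSF only.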

BMDM [11] = experiment: Effect on NFkappaB expression in M-CSF induced C57BL/6 mouse bone marrow macrophages at 10 uM measured over 5 days by Western blot analysis; assay type: functional, cell-based
Procedure, shortened: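 C57BL/6 BMM were proliferated with M-CSF alone without RANKL and treated at 0.5 or 10 μM. NF-κB expression was followed over time by Western blot.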

BMDM [12] = experiment: Suppression of NFATc1 expression in M-CSF induced C57BL/6 mouse bone marrow macrophages at 10 uM measured over 5 days by Western blot analysis; assay type: functional, cell-based
Procedure, shortened: (§5)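 C57BL/6 BMM were kept proliferating with M-CSF in the absence of RANKL and treated with compound (0.5 or 10 μM). NFATc1 expression was followed over the culture period by Western blot.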

MC3T3-E1 [13] = experiment: Induction of osteoblast differentiation in mouse ascorbic acid/beta-glycerophosphate-induced MC3T3-E1 cells assessed as increase in RUNX2 expression at 50 uM after 21 days by Western blot analysis relative to control; assay type: functional
Procedure, shortened: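 MC3T3-E1 cells were induced with osteoblast differentiation factors, with or without 50 μM compound, for 21 d. Cells were harvested at 7, 14 and 21 d and RUNX2 was quantified by Western blot against untreated differentiated cells. The negative control lacked differentiation factors. Values are mean ± SD of three independent experiments.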

[14] = Cytotoxicity against human HaCaT cells after 24 hrs by MTT assay; assay type: cell-based; conditions: read-out: LD50
Procedure, shortened: (§6)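 Cells were maintained in DMEM at 37 °C under 5% CO2. Growth and survival were estimated by MTT assay, and the value is reported as LD50.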

[15] = Cytotoxicity against mouse NIH/3T3 cells after 24 hrs by MTT assay; assay type: cell-based, NIH3T3; conditions: read-out: LD50; procedure, shortened: as §6
AGS = experiment: Antiproliferative activity against human AGS cells after 24 hrs by MTT assay; assay type: functional; conditions: read-out: LD50 (the source's name)
PC-3 = experiment: Antiproliferative activity against human PC3 cells after 24 hrs by MTT assay; assay type: functional; conditions: PC-3, 24 h, read-out: LD50 (the source's name); procedure, shortened: as §6
BMDM [16] = experiment: Suppression of NFATc1 expression in M-CSF induced C57BL/6 mouse bone marrow macrophages at 0.5 uM measured over 5 days by Western blot analysis; assay type: functional, cell-based; procedure, shortened: as §5
Mus musculus [17] = experiment: Antiosteoporotic activity in ddY mouse model of OVX-induced osteoporosis assessed as increase in ratio of bone volume/trabecular volume in femur bone at 1 mg/kg, po administered once daily via gavage for 4 weeks by microcomputed tomographic analysis; assay type: functional, organism-based
Procedure, shortened: (§7)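 Female ddY mice were ovariectomized. Oral gavage began 1 week after surgery and ran once daily for 28 d. Vehicle was 300 μL PBS containing 0.5% (v/v) DMSO, also given to sham and OVX controls. Mice were then euthanized and femur and tibia fixed for CT imaging. Values are mean ± SD of four mice.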

Mus musculus [18] = experiment: Antiosteoporotic activity in ddY mouse model of OVX-induced osteoporosis assessed as increase in cross-sectional thickness in femur bone at 1 mg/kg, po administered once daily via gavage for 4 weeks by microcomputed tomographic analysis; assay type: functional, organism-based; procedure, shortened: as §7
Mus musculus [19] = experiment: Antiosteoporotic activity in ddY mouse model of OVX-induced osteoporosis assessed as increase in trabecular thickness in femur bone at 1 mg/kg, po administered once daily via gavage for 4 weeks by microcomputed tomographic analysis; assay type: functional, organism-based; procedure, shortened: as §7
T-24 = experiment: Antiproliferative activity against human T24 cells after 24 hrs by MTT assay; assay type: functional; conditions: T-24, 24 h, read-out: LD50 (the source's name)
[20] = Potency index, ratio of alendronate IC50 to test compound IC50 for inhibition of M-CSF/RANKL-induced osteoclast differentiation in C57BL/6 mouse bone marrow macrophages by measuring decrease in multinucleated TRAP+ cells incubated for 6 days with fresh media replacement on day 3 and measured on day 6 by TRAP staining-based microscopic analysis; assay type: functional, BMDM

**Q.** For `CC(=O)/C=C/c1ccc(O)c(O)c1`, which Activity (MC3T3-E1 [1]) is on record?
**A.** Its Activity is 110%.

**Q.** What about the inhibition (BMDM [2]) of the same molecule?
**A.** The inhibition was “Active”.

**Q.** And the Activity (MC3T3-E1 [3])?
**A.** Its Activity is “Active”.

**Q.** What about the inhibition (BMDM [4]) of the same molecule?
**A.** Its inhibition is “Dose-dependent effect”.

**Q.** What about the Activity (MC3T3-E1 [5]) of the same molecule?
**A.** Its Activity is 100%.

**Q.** What about the “fold change (FC)” value (MC3T3-E1 [6]) of the same molecule?
**A.** The value was 1.8.

**Q.** What about the “fold change (FC)” value (MC3T3-E1 [7]) of the same molecule?
**A.** Its value is 2.

**Q.** And the Activity (MC3T3-E1 [8])?
**A.** Its Activity is “Active”.

**Q.** And the Activity (MC3T3-E1 [9])?
**A.** The Activity was “Active”.

**Q.** What about the inhibition (BMDM [10]) of the same molecule?
**A.** The inhibition was “inactive”.

**Q.** And the Activity (BMDM [11])?
**A.** Its Activity is “inactive”.

**Q.** And the Activity (BMDM [12])?
**A.** The Activity was “Active”.

**Q.** What about the “fold change (FC)” value (MC3T3-E1 [13]) of the same molecule?
**A.** The value was 3.2.

**Q.** And the CC50 at 24 h [14]?
**A.** The CC50 at 24 h was 3.5 mM.

**Q.** And the CC50 at 24 h [15]?
**A.** The CC50 at 24 h was over 5 mM.

**Q.** What about the CC50 (AGS) of the same molecule?
**A.** Its CC50 is 60 µM.

**Q.** What about the CC50 (PC-3) of the same molecule?
**A.** Its CC50 is 66 µM.

**Q.** Which results are given for `COc1ccc(/C=C/C(C)=O)cc1O`?
**A.** Activity (BMDM [16]): Active; Activity (Mus musculus [17]): Active; Activity (Mus musculus [18]): Active; Activity (Mus musculus [19]): Active; CC50 (T-24): 180 µM; Ratio IC50 [20]: 30
